Data taken from publication PMC6606825 (Journal of Ginseng Research, 2018).

Test: Pharmacokinetics of CK and its metabolite 20
Format: in vivo, healthy Chinese volunteers
Summary of the method: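 Healthy adults given one oral tablet dose fasting (overnight, or 10 h in a crossover food-effect arm); 30 subjects from the 100/200/400 mg groups were pooled with 24 from 200 mg fasting periods. Plasma was stored at −70°C, extracted with MTBE plus internal standards and assayed by LC-MS/MS. Cmax was observed and AUClast calculated by linear trapezoid, each divided by dose. The metabolite/parent ratio was also calculated. Genotyping used Sequenom MassARRAY, and log-transformed values were compared by one-way ANOVA.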

[1] = ABCC4 rs1151471 CC, n = 2, mean (SD)
[2] = ABCC4 rs2274406 TT (first line), mean (SD)
[3] = ABCC4 rs2274406 TT (third line), mean (SD)
[4] = ABCG2 rs2054576 AA (first line), mean (SD)
[5] = ABCG2 rs2054576 AA (third line), mean (SD)

dose-normalized exposure among the groups (100, 200, 400 mg single-dose groups and food-effect trial, fasting): not significantly different | CK AUClast/D (ABCB1 rs1045642 AA, mean (SD)): 28.81 (11.93) | CK Cmax/D (ABCB1 rs1045642 AA, mean (SD)): 4.03 (1.47) | CK AUClast/D (ABCB1 rs1045642 AG, mean (SD)): 27.71 (15.58) | CK Cmax/D (ABCB1 rs1045642 AG, mean (SD)): 3.50 (1.91) | CK AUClast/D (ABCB1 rs1045642 GG, mean (SD)): 31.19 (22.91) | CK Cmax/D (ABCB1 rs1045642 GG, mean (SD)): 4.13 (2.82) | CK AUClast/D (ABCB1 rs1128503 AA, mean (SD)): 28.07 (15.30) | CK Cmax/D (ABCB1 rs1128503 AA, mean (SD)): 3.67 (1.80) | CK AUClast/D (ABCB1 rs1128503 AG, mean (SD)): 28.43 (20.03) | CK Cmax/D (ABCB1 rs1128503 AG, mean (SD)): 3.66 (2.34) | CK AUClast/D (ABCB1 rs1128503 GG, mean (SD)): 33.81 (17.43) | CK Cmax/D (ABCB1 rs1128503 GG, mean (SD)): 4.67 (3.44) | CK AUClast/D (ABCB1 rs2032582 AA, mean (SD)): 26.68 (12.71) | CK Cmax/D (ABCB1 rs2032582 AA, mean (SD)): 3.81 (2.02) | CK AUClast/D (ABCB1 rs2032582 CA, mean (SD)): 27.47 (15.11) | CK Cmax/D (ABCB1 rs2032582 CA, mean (SD)): 3.46 (1.72) | CK AUClast/D (ABCB1 rs2032582 CC, mean (SD)): 33.69 (25.60) | CK Cmax/D (ABCB1 rs2032582 CC, mean (SD)): 4.42 (3.14) | CK AUClast/D (ABCC2 rs717620 CC, mean (SD)): 31.60 (19.89) | CK Cmax/D (ABCC2 rs717620 CC, mean (SD)): 3.98 (2.30) | CK AUClast/D (ABCC2 rs717620 CT, mean (SD)): 25.18 (13.50) | CK Cmax/D (ABCC2 rs717620 CT, mean (SD)): 3.48 (2.01) | CK AUClast/D (ABCC2 rs2273697 GA, mean (SD)): 35.66 (26.59) | CK Cmax/D (ABCC2 rs2273697 GA, mean (SD)): 4.74 (3.23) | CK AUClast/D (ABCC2 rs2273697 GG, mean (SD)): 25.98 (12.06) | CK Cmax/D (ABCC2 rs2273697 GG, mean (SD)): 3.35 (1.44) | CK AUClast/D (ABCC2 rs2756109 GG, mean (SD)): 27.59 (12.16) | CK AUClast/D (ABCC2 rs3740066 CC, mean (SD)): 32.09 (20.46) | CK Cmax/D (ABCC2 rs3740066 CC, mean (SD)): 4.02 (2.37) | CK Cmax/D (ABCC2 rs3740066 CT, mean (SD)): 3.3 (1.87) | CK AUClast/D (ABCC2 rs3740066 TT, n = 1): 55.95 (—) | CK Cmax/D (ABCC2 rs3740066 TT, n = 1): 6.24 (—) | CK AUClast/D (ABCC3 rs4148416 CC, mean (SD)): 29.20 (18.77) | CK Cmax/D (ABCC3 rs4148416 CC, mean (SD)): 3.72 (2.07) | CK AUClast/D (ABCC3 rs4148416 CT, mean (SD)): 27.15 (14.29) | CK Cmax/D (ABCC3 rs4148416 CT, mean (SD)): 3.78 (2.53) | CK AUClast/D (ABCC3 rs4793665 CT, mean (SD)): 29.14 (12.55) | CK Cmax/D (ABCC3 rs4793665 CT, mean (SD)): 4.04 (2.17) | CK AUClast/D (ABCC3 rs4793665 TT, mean (SD)): 28.53 (18.94) | CK Cmax/D (ABCC3 rs4793665 TT, mean (SD)): 3.65 (2.19) | CK AUClast/D (ABCC3 rs12051822 GA, mean (SD)): 23.66 (11.90) | CK Cmax/D (ABCC3 rs12051822 GA, mean (SD)): 3.09 (1.13) | CK AUClast/D (ABCC3 rs12051822 GG, mean (SD)): 30.37 (18.95) | CK Cmax/D (ABCC3 rs12051822 GG, mean (SD)): 3.96 (2.39) | CK AUClast/D [1]: 13.68 (2.21) | CK Cmax/D [1]: 2.08 (0.39) | CK AUClast/D (ABCC4 rs1151471 TC, mean (SD)): 24.64 (13.71) | CK Cmax/D (ABCC4 rs1151471 TC, mean (SD)): 3.32 (2.06) | CK AUClast/D (ABCC4 rs1151471 TT, mean (SD)): 32.65 (19.80) | CK Cmax/D (ABCC4 rs1151471 TT, mean (SD)): 4.16 (2.32) | CK AUClast/D (ABCC4 rs1189437 GG, n = 1): 12.12 (−) | CK Cmax/D (ABCC4 rs1189437 GG, n = 1): 1.80 (−) | CK AUClast/D (ABCC4 rs1189437 GT, mean (SD)): 20.77 (9.40) | CK Cmax/D (ABCC4 rs1189437 GT, mean (SD)): 2.74 (1.29) | CK AUClast/D (ABCC4 rs1189437 TT, mean (SD)): 31.84 (19.14) | CK Cmax/D (ABCC4 rs1189437 TT, mean (SD)): 4.06 (2.19) | CK AUClast/D (ABCC4 rs1751034 TC, mean (SD)): 18.58 (7.25) | CK Cmax/D (ABCC4 rs1751034 TC, mean (SD)): 2.45 (0.95) | CK AUClast/D (ABCC4 rs1751034 TT, mean (SD)): 32.53 (18.96) | CK Cmax/D (ABCC4 rs1751034 TT, mean (SD)): 4.23 (2.32) | CK AUClast/D (ABCC4 rs2274406 CT, mean (SD)): 28.24 (19.96) | CK Cmax/D (ABCC4 rs2274406 CT, mean (SD)): 3.68 (2.42) | CK AUClast/D [2]: 33.40 (14.80) | CK Cmax/D [2]: 4.70 (2.25) | CK AUClast/D [3]: 26.57 (13.77) | CK Cmax/D [3]: 3.25 (1.32) | CK AUClast/D (ABCC4 rs2274407 CA, mean (SD)): 28.22 (13.76) | CK Cmax/D (ABCC4 rs2274407 CA, mean (SD)): 3.43 (1.35) | CK AUClast/D (ABCC4 rs2274407 CC, mean (SD)): 28.81 (18.82) | CK Cmax/D (ABCC4 rs2274407 CC, mean (SD)): 3.84 (2.38) | CK AUClast/D (ABCC4 rs4148546 AA, mean (SD)): 26.51 (15.61) | CK Cmax/D (ABCC4 rs4148546 AA, mean (SD)): 3.43 (1.93) | CK Cmax/D (ABCC4 rs4148546 GA, mean (SD)): 3.49 (1.91) | CK AUClast/D (ABCC4 rs4148546 GG, mean (SD)): 39.82 (26.88) | CK Cmax/D (ABCC4 rs4148546 GG, mean (SD)): 4.87 (2.88) | CK AUClast/D (ABCC4 rs11568658 CC, mean (SD)): 28.31 (19.56) | CK AUClast/D [4]: 25.61 (12.77) | CK Cmax/D [4]: 3.31 (1.53) | CK AUClast/D [5]: 25.70 (13.01) | CK Cmax/D [5]: 3.29 (1.35) | CK AUClast/D (ABCG2 rs2054576 GA, mean (SD)): 32.78 (22.38) | CK Cmax/D (ABCG2 rs2054576 GA, mean (SD)): 4.31 (2.78) | CK AUClast/D (ABCG2 rs2231142 GG, mean (SD)): 27.45 (13.31) | CK Cmax/D (ABCG2 rs2231142 GG, mean (SD)): 3.51 (1.56) | CK AUClast/D (ABCG2 rs2231142 GT, mean (SD)): 31.50 (23.56) | CK Cmax/D (ABCG2 rs2231142 GT, mean (SD)): 3.89 (2.60) | CK AUClast/D (ABCG2 rs2231142 TT, mean (SD)): 25.70 (13.01) | CK Cmax/D (ABCG2 rs2231142 TT, mean (SD)): 3.29 (1.35) | CK AUClast/D (ABCG2 rs2231148 AA, mean (SD)): 35.54 (21.89) | CK Cmax/D (ABCG2 rs2231148 AA, mean (SD)): 4.43 (2.92) | CK AUClast/D (ABCG2 rs2231148 AT, mean (SD)): 39.28 (26.36) | CK Cmax/D (ABCG2 rs2231148 AT, mean (SD)): 4.87 (3.24) | CK AUClast/D (ABCG2 rs2231148 TT, mean (SD)): 23.05 (8.91) | CK Cmax/D (ABCG2 rs2231148 TT, mean (SD)): 3.09 (1.18) | CK AUClast/D (ABCG2 rs2725248 AA, mean (SD)): 26.94 (18.76) | CK Cmax/D (ABCG2 rs2725248 AA, mean (SD)): 3.68 (2.42) | CK AUClast/D (ABCG2 rs2725248 CA, mean (SD)): 31.91 (15.94) | CK Cmax/D (ABCG2 rs2725248 CA, mean (SD)): 3.96 (1.89) | CK AUClast/D (ABCG2 rs2725248 CC, mean (SD)): 40.01 (16.71)
Compound: CC(C)=CCC[C@](C)(O[C@@H]1O[C@H](CO)[C@@H](O)[C@H](O)[C@H]1O)[C@H]1CC[C@]2(C)[C@@H]1[C@H](O)C[C@@H]1[C@@]3(C)CC[C@H](O)C(C)(C)[C@@H]3CC[C@]12C [Ginsenoside compound K, 20-O-beta-D-glucopyranosyl-20(S)-protopanaxadiol]
